From ChEMBL document CHEMBL1255444, “In vitro antibacterial activities of JNJ-Q2, a new broad-spectrum fluoroquinolone” (Antimicrob Agents Chemother, 2010)

Assays:
Format in all cases: functional
Streptococcus pneumoniae [1] = test: Antibacterial activity against Streptococcus pneumoniae ATCC 49619 by broth microdilution method
In short: (§1)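 MICs by CLSI M07-A7 broth microdilution in cation-adjusted Mueller-Hinton medium. For S. pneumoniae the medium was supplemented with 5% lysed horse blood. CLSI quality control strains were run alongside as appropriate.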

Staphylococcus aureus [2] = test: Antibacterial activity against Staphylococcus aureus […] by broth microdilution method
In short: (§2)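 CLSI M07-A7 broth microdilution MIC. Medium was cation-adjusted Mueller-Hinton broth. For S. pneumoniae it was Mueller-Hinton supplemented with 5% lysed horse blood. CLSI quality-control strains were included as appropriate.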

Staphylococcus aureus [3] = test: Antibacterial activity against methicillin-susceptible Staphylococcus aureus by broth microdilution method
Staphylococcus aureus [4] = test: Antibacterial activity against methicillin-resistant Staphylococcus aureus by broth microdilution method; in short: as §2
Staphylococcus aureus [5] = test: Antibacterial activity against methicillin-, ciprofloxacin-resistant Staphylococcus aureus by broth microdilution method; in short: as §2
[6] = test system: Staphylococcus epidermidis; test: Antibacterial activity against methicillin-susceptible Staphylococcus epidermidis by broth microdilution method
[7] = test system: Staphylococcus epidermidis; test: Antibacterial activity against methicillin-resistant Staphylococcus epidermidis by broth microdilution method
[8] = test system: Staphylococcus epidermidis; test: Antibacterial activity against methicillin-, ciprofloxacin-resistant Staphylococcus epidermidis by broth microdilution method
Streptococcus pyogenes = test: Antibacterial activity against Streptococcus pyogenes by broth microdilution method; in short: as §1
Streptococcus agalactiae = test: Antibacterial activity against Streptococcus agalactiae by broth microdilution method; in short: as §1
[9] = Antibacterial activity against Streptococcus sp. group C by broth microdilution method
In short: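 MICs by broth microdilution following CLSI M07-A7 in cation-adjusted Mueller-Hinton medium, using isolates from the J&JPRD culture collection. CLSI quality control strains were included as appropriate.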

Enterococcus faecalis = test: Antibacterial activity against Enterococcus faecalis ATCC 29212 by broth microdilution method; in short: as §1
Enterococcus faecium = test: Antibacterial activity against Enterococcus faecium by broth microdilution method; in short: as §1
Haemophilus influenzae = test: Antibacterial activity against Haemophilus influenzae by broth microdilution method; in short: as §1
Moraxella catarrhalis = test: Antibacterial activity against Moraxella catarrhalis by broth microdilution method; in short: as §1
Escherichia coli = test: Antibacterial activity against ciprofloxacin-resistant Escherichia coli by broth microdilution method; in short: as §2
Klebsiella aerogenes = test: Antibacterial activity against Enterobacter aerogenes by broth microdilution method; in short: as §1
Serratia marcescens = test: Antibacterial activity against Serratia marcescens by broth microdilution method; in short: as §1
Proteus mirabilis = test: Antibacterial activity against Proteus mirabilis by broth microdilution method; in short: as §1
Providencia stuartii = test: Antibacterial activity against Providencia stuartii by broth microdilution method; in short: as §1
Citrobacter freundii = test: Antibacterial activity against Citrobacter freundii by broth microdilution method; in short: as §1
Pseudomonas aeruginosa = test: Antibacterial activity against Pseudomonas aeruginosa ATCC 27853 by broth microdilution method; in short: as §1
Streptococcus pneumoniae [10] = test: Antibacterial activity against Streptococcus pneumoniae isolate OC7189 by broth microdilution method; in short: as §2
Streptococcus pneumoniae [11] = test: Antibacterial activity against Streptococcus pneumoniae isolate OC6608 by broth microdilution method; in short: as §2
Streptococcus pneumoniae [12] = test: Antibacterial activity against Streptococcus pneumoniae isolate OC5462 by broth microdilution method; in short: as §2
Streptococcus pneumoniae [13] = test: Antibacterial activity against Streptococcus pneumoniae isolate OC7376 by broth microdilution method; in short: as §2
Streptococcus pneumoniae [14] = test: Antibacterial activity against Streptococcus pneumoniae isolate OC6790 by broth microdilution method; in short: as §2
Streptococcus pneumoniae [15] = test: Antibacterial activity against Streptococcus pneumoniae isolate OC7368 by broth microdilution method; in short: as §2
Streptococcus pneumoniae [16] = test: Antibacterial activity against Streptococcus pneumoniae isolate OC7348 by broth microdilution method; in short: as §2
Streptococcus pneumoniae [17] = test: Antibacterial activity against Streptococcus pneumoniae isolate OC6585 by broth microdilution method; in short: as §2
Streptococcus pneumoniae [18] = test: Antibacterial activity against Streptococcus pneumoniae isolate OC6610 by broth microdilution method; in short: as §2
Staphylococcus aureus [19] = test: Antibacterial activity against methicillin-resistant Staphylococcus aureus isolate OC11223 by broth microdilution method; in short: as §2
Staphylococcus aureus [20] = test: Antibacterial activity against methicillin-resistant Staphylococcus aureus isolate OC11696 by broth microdilution method; in short: as §2
Staphylococcus aureus [21] = test: Antibacterial activity against methicillin-resistant Staphylococcus aureus isolate OC12501 by broth microdilution method; in short: as §2
Staphylococcus aureus [22] = test: Antibacterial activity against methicillin-resistant Staphylococcus aureus isolate OC8530 harboring gyrA S84L and parC I143V mutant gene by broth microdilution method
In short: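 CLSI M07-A7 broth microdilution MIC in cation-adjusted Mueller-Hinton medium. For S. pneumoniae the medium was supplemented with 5% lysed horse blood. CLSI quality-control strains were included as appropriate.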

Staphylococcus aureus [23] = test: Antibacterial activity against methicillin-resistant Staphylococcus aureus isolate OC4222 harboring gyrA S84L and parC S80F mutant gene by broth microdilution method; in short: as §2
Staphylococcus aureus [24] = test: Antibacterial activity against methicillin-resistant Staphylococcus aureus isolate OC2838 by broth microdilution method; in short: as §2
Staphylococcus aureus [25] = test: Antibacterial activity against methicillin-resistant Staphylococcus aureus isolate OC17042 harboring gyrA S84L/G106D, parC S80F and parE D732N mutant gene by broth microdilution method; in short: as §2
Staphylococcus aureus [26] = test: Antibacterial activity against methicillin-resistant Staphylococcus aureus isolate OC11521 harboring gyrA S84L/S85P, parC E84G mutant gene by broth microdilution method; in short: as §2
Streptococcus pneumoniae [27] = test: Antibacterial activity against Streptococcus pneumoniae R6 by agar dilution method
In short: (§3)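 MICs for the resistance-selection studies were determined by CLSI agar dilution on Mueller-Hinton medium. For S. pneumoniae the medium was supplemented with 5% lysed horse blood. For MRSA fluctuation-assay strains an arithmetic agar dilution scheme was used for a more precise MIC.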

Streptococcus pneumoniae [28] = test: Antibacterial activity against Streptococcus pneumoniae OC7452 harboring parC S79Y mutant gene by agar dilution method; in short: as §3
Streptococcus pneumoniae [29] = test: Antibacterial activity against Streptococcus pneumoniae OC7453 harboring gyrA S81F mutant gene by agar dilution method; in short: as §3
Streptococcus pneumoniae [30] = test: Antibacterial activity against Streptococcus pneumoniae OC6755 harboring gyrA S81F and parC S79Y mutant gene by agar dilution method; in short: as §3

COc1c(N2C[C@@H]3CCCN[C@@H]3C2)c(F)cc2c(=O)c(C(=O)O)cn(C3CC3)c12 [MOXIFLOXACIN]
0.5 µg/mL: MIC50 (Serratia marcescens) | MIC50 (Proteus mirabilis) | MIC90 (Proteus mirabilis) | MIC (Streptococcus pneumoniae [29])
0.25 µg/mL: MIC50 (Streptococcus pneumoniae [1]) | MIC90 (Streptococcus pyogenes) | MIC50 (Streptococcus agalactiae) | MIC90 (Streptococcus agalactiae) | MIC90 [9] | MIC (Enterococcus faecalis) | MIC50 (Enterococcus faecalis) | MIC90 (Klebsiella aerogenes) | MIC (Streptococcus pneumoniae [10]) | MIC (Streptococcus pneumoniae [28])
32 µg/mL: MIC50 (Escherichia coli) | MIC50 (Providencia stuartii) | MIC (Staphylococcus aureus [26])
64 µg/mL: MIC90 (Providencia stuartii)
0.12 µg/mL: MIC (Streptococcus pyogenes) | MIC50 (Streptococcus pyogenes) | MIC50 [9] | MIC50 (Klebsiella aerogenes) | MIC (Streptococcus pneumoniae [27])
128 µg/mL: MIC90 (Escherichia coli)
> 8 µg/mL: MIC90 (Citrobacter freundii)
2 µg/mL: MIC50 (Staphylococcus aureus [2]) | MIC50 (Staphylococcus aureus [4]) | MIC50 [7] | MIC50 [8] | MIC50 (Citrobacter freundii) | MIC50 (Pseudomonas aeruginosa) | MIC (Streptococcus pneumoniae [11]) | MIC (Streptococcus pneumoniae [13]) | MIC (Staphylococcus aureus [22]) | MIC (Staphylococcus aureus [23])
4 µg/mL: MIC90 (Streptococcus pneumoniae [1]) | MIC50 (Staphylococcus aureus [5]) | MIC90 [7] | MIC90 [8] | MIC50 (Enterococcus faecium) | MIC90 (Pseudomonas aeruginosa) | MIC (Streptococcus pneumoniae [14]) | MIC (Streptococcus pneumoniae [15]) | MIC (Staphylococcus aureus [24])
0.03 µg/mL: MIC90 (Haemophilus influenzae)
0.06 µg/mL: MIC (Staphylococcus aureus [3]) | MIC50 (Staphylococcus aureus [3]) | MIC50 [6] | MIC (Moraxella catarrhalis) | MIC50 (Moraxella catarrhalis) | MIC90 (Moraxella catarrhalis) | MIC (Staphylococcus aureus [19])
16 µg/mL: MIC90 (Enterococcus faecalis) | MIC (Streptococcus pneumoniae [18])
> 16 µg/mL: MIC90 (Enterococcus faecium)
1 µg/mL: MIC90 (Serratia marcescens) | MIC (Streptococcus pneumoniae [12]) | MIC (Staphylococcus aureus [20]) | MIC (Staphylococcus aureus [21])
8 µg/mL: MIC90 (Staphylococcus aureus [2]) | MIC90 (Staphylococcus aureus [4]) | MIC90 (Staphylococcus aureus [5]) | MIC (Streptococcus pneumoniae [16]) | MIC (Streptococcus pneumoniae [17]) | MIC (Staphylococcus aureus [25]) | MIC (Streptococcus pneumoniae [30])
0.015 µg/mL: MIC50 (Haemophilus influenzae)
